In ChEMBL document CHEMBL1149790, “Synthesis of some novel thiourea derivatives obtained from 5-[(4-aminophenoxy)methyl]-4-alkyl/aryl-2,4-dihydro-3H-1,2,4-triazole-3-thiones and evaluation as antiviral/anti-HIV and anti-tuberculosis agents” (Eur J Med Chem, 2008):
≈ marks a conversion by molar mass, not a printed value.

Legend:
[1] = Cytotoxicity against human HEL cells assessed as alteration of cell morphology; assay type: cell-based
In short: (§1)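 Uninfected cell cultures exposed to test compounds alongside antiviral assays; minimum cytotoxic concentration (MCC) = concentration causing a microscopically detectable alteration of cell morphology.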

[2] = test system: Human betaherpesvirus 5; test: Antiviral activity against human cytomegalovirus Davis infected HEL cells assessed as reduction in virus plaque formation; assay type: functional, organism-based; details: Human betaherpesvirus 5, Davis
[3] = test system: Human betaherpesvirus 5; test: Antiviral activity against human cytomegalovirus AD169 infected HEL cells assessed as reduction in virus plaque formation; assay type: functional, organism-based; details: Human betaherpesvirus 5, AD169, HEL
[4] = Cytotoxicity against human HEL cells assessed as reduction of cell growth; assay type: cell-based
In short: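 HEL cells; CC50 = compound concentration reducing cell growth by 50%.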

[5] = test system: Respiratory syncytial virus; test: Antiviral activity against respiratory syncytial virus in human HeLa cells assessed as inhibition of virus-induced cytopathogenicity; assay type: functional
In short: (§2)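 Confluent cell monolayers (E6SM, HEL, HeLa or Vero, per line) inoculated with 100 CCID50 virus; 1 h adsorption, residual virus removed, then incubated with compound at 400, 200, 100 … µg/ml. Cytopathicity scored once complete in untreated virus controls; MIC = concentration inhibiting virus-induced cytopathicity.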

[6] = test system: Human alphaherpesvirus 3; test: Antiviral activity against TK+ VZV OKA infected HEL cells assessed as reduction in virus plaque formation; assay type: functional, organism-based; details: Human alphaherpesvirus 3, OKA
[7] = test system: Coxsackievirus B4; test: Antiviral activity against Coxsackie virus B4 in african green monkey Vero cells assessed as reduction of virus-induced cytopathogenicity; assay type: functional; details: Enterovirus B; in short: as §2
[8] = test system: Human alphaherpesvirus 1; test: Antiviral activity against thymidine kinase deficient and acyclovir resistant HSV1 KOS in human HEL cells assessed as reduction of virus-induced cytopathogenicity; assay type: functional; details: Human alphaherpesvirus 1, KOS; in short: as §2
[9] = Cytotoxicity against human E6SM cells; assay type: cell-based; details: E6SM cells; in short: as §1
[10] = test system: Vero; test: Cytotoxicity against african green monkey Vero cells; assay type: cell-based; details: chlorocebus sabaeus; in short: as §1
[11] = test system: Sindbis virus; test: Antiviral activity against Sindbis virus in african green monkey Vero cells assessed as reduction of virus-induced cytopathogenicity; assay type: functional; in short: as §2
[12] = test system: Vesicular stomatitis virus; test: Antiviral activity against vesicular stomatitis virus in human HeLa cells assessed as inhibition of virus-induced cytopathogenicity; assay type: functional; in short: as §2
[13] = test system: Punta Toro virus; test: Antiviral activity against Punta Toro virus in african green monkey Vero cells assessed as reduction of virus-induced cytopathogenicity; assay type: functional; in short: as §2
[14] = test system: Human immunodeficiency virus 1; test: Antiviral activity against HIV1 3B in human MT4 cells assessed as protection against virus-induced cytopathogenicity by MTT assay; assay type: functional, organism-based; parameters: Activity: concentration or dose not given beside the values; details: for IC50: Human immunodeficiency virus 1, 3B, MT4
In short: (§3)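 MT-4 cells at 6 × 10⁵ cells/ml infected with HIV-1 IIIB or HIV-2 ROD at 100–300 CCID50; compounds in serial five-fold dilutions, triplicate mock- and virus-infected wells. MTT viability read at 540 and 690 nm after 5 days, median OD of three wells; EC50 = 50% protection from viral cytopathic effect.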

[15] = test system: Human alphaherpesvirus 1; test: Antiviral activity against thymidine kinase deficient and acyclovir resistant HSV1 KOS in human E6SM cells assessed as reduction of virus-induced cytopathogenicity; assay type: functional; details: Human alphaherpesvirus 1, KOS; in short: as §2
[16] = test system: Human alphaherpesvirus 3; test: Antiviral activity against TK- VZV 07/1 infected HEL cells assessed as reduction in virus plaque formation; assay type: functional, organism-based; details: Human alphaherpesvirus 3, 07/1, HEL
[17] = test system: Coxsackievirus B4; test: Antiviral activity against Coxsackie virus B4 in human HeLa cells assessed as inhibition of virus-induced cytopathogenicity; assay type: functional; details: Enterovirus B; in short: as §2
[18] = Cytotoxicity against human HeLa cells; assay type: cell-based; in short: as §1
[19] = test system: Human alphaherpesvirus 2; test: Antiviral activity against HSV2 G in human HEL cells assessed as reduction of virus-induced cytopathogenicity; assay type: functional; details: Human alphaherpesvirus 2, G; in short: as §2
[20] = test system: Human alphaherpesvirus 2; test: Antiviral activity against HSV2 G in human E6SM cells assessed as reduction of virus-induced cytopathogenicity; assay type: functional; details: Human alphaherpesvirus 2, G; in short: as §2
[21] = test system: Human immunodeficiency virus 2; test: Antiviral activity against HIV2 ROD in human MT4 cells assessed as protection against virus-induced cytopathogenicity by MTT assay; assay type: functional, organism-based; parameters: Activity: concentration or dose not given beside the values; details: for IC50: Human immunodeficiency virus 2, ROD, MT4; in short: as §3
[22] = Cytotoxicity against human MT4 cells by MTT assay; assay type: cell-based
In short: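 Mock-infected MT-4 cells (6 × 10⁵ cells/ml) with serial five-fold compound dilutions in triplicate; MTT reduction read at 540 and 690 nm after 5 days, median OD of three wells; CC50 = concentration reducing OD540 of mock-infected control by 50%.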

[23] = test system: Mammalian orthoreovirus 1; test: Antiviral activity against Reo virus 1 in african green monkey Vero cells assessed as reduction of virus-induced cytopathogenicity; assay type: functional; in short: as §2
[24] = test system: Human alphaherpesvirus 1; test: Antiviral activity against HSV1 KOS in human HEL cells assessed as reduction of virus-induced cytopathogenicity; assay type: functional; details: Human alphaherpesvirus 1, KOS; in short: as §2
[25] = test system: Human respirovirus 3; test: Antiviral activity against Parainfluenza 3 virus in african green monkey Vero cells assessed as reduction of virus-induced cytopathogenicity; assay type: functional; in short: as §2
[26] = test system: Vesicular stomatitis virus; test: Antiviral activity against in Vesicular stomatitis virus in human E6SM cells assessed as reduction of virus-induced cytopathogenicity; assay type: functional; in short: as §2
[27] = test system: Human alphaherpesvirus 1; test: Antiviral activity against HSV1 KOS in human E6SM cells assessed as reduction of virus-induced cytopathogenicity; assay type: functional; details: Human alphaherpesvirus 1, KOS; in short: as §2
[28] = test system: Vesicular stomatitis virus; test: Antiviral activity against in Vesicular stomatitis virus in human HEL cells assessed as reduction of virus-induced cytopathogenicity; assay type: functional; in short: as §2

Nc1ccn(C[C@@H](CO)OCP(=O)(O)O)c(=O)n1.O.O [CIDOFOVIR]
MCC [1]: > 400 µg/mL
EC50 [2]: 0.64 µg/mL
EC50 [3]: 0.075 µg/mL
CC50 [4]: ≥ 18 µg/mL

C=CCn1c(COc2ccc(NC(=S)NC)cc2)n[nH]c1=S
MIC [5]: > 80 µg/mL
EC50 [6]: > 100 µg/mL
MIC [7]: > 80 µg/mL
MIC [8]: > 400 µg/mL
MCC [9]: > 400 µg/mL
Activity [10]: 400 µg/mL
MIC [11]: > 80 µg/mL
MIC [12]: > 80 µg/mL
MIC [13]: > 80 µg/mL
Activity [14]: 1%
IC50 [14]: > 101 µg/mL
MIC [15]: > 400 µg/mL
MCC [1]: > 400 µg/mL
EC50 [16]: > 100 µg/mL
EC50 [2]: > 100 µg/mL
MIC [17]: > 80 µg/mL
MCC [18]: 400 µg/mL
MIC [19]: > 400 µg/mL
MIC [20]: > 400 µg/mL
Activity [21]: 3.5%
IC50 [21]: > 110 µg/mL
CC50 [22]: 108 µg/mL (≈ 323 µM)
MIC [23]: > 80 µg/mL
MIC [24]: > 400 µg/mL
EC50 [3]: > 100 µg/mL
MIC [25]: > 80 µg/mL
MIC [26]: > 400 µg/mL
MIC [27]: > 400 µg/mL
MIC [28]: > 400 µg/mL
CC50 [4]: > 50 µg/mL

S=C(Nc1ccccc1)Nc1ccc(OCc2n[nH]c(=S)n2-c2ccccc2)cc1
MIC [5]: > 16 µg/mL
EC50 [6]: 26 µg/mL (≈ 60 µM)
MIC [7]: > 16 µg/mL
MIC [8]: > 80 µg/mL
MCC [9]: 400 µg/mL
Activity [10]: 80 µg/mL
MIC [11]: > 16 µg/mL
MIC [12]: > 16 µg/mL
MIC [13]: > 16 µg/mL
Activity [14]: 5.5%
IC50 [14]: > 30.6 µg/mL
MIC [15]: > 80 µg/mL
MCC [1]: 400 µg/mL
EC50 [16]: 39 µg/mL (≈ 90 µM)
EC50 [2]: 37 µg/mL (≈ 85.3 µM)
MIC [17]: > 16 µg/mL
MCC [18]: 80 µg/mL
MIC [19]: > 80 µg/mL
MIC [20]: > 80 µg/mL
Activity [21]: 4.5%
IC50 [21]: > 41.5 µg/mL
CC50 [22]: 44.1 µg/mL (≈ 102 µM)
MIC [23]: > 16 µg/mL
MIC [24]: > 80 µg/mL
EC50 [3]: > 20 µg/mL
MIC [25]: > 16 µg/mL
MIC [26]: > 80 µg/mL
MIC [27]: > 80 µg/mL
MIC [28]: > 80 µg/mL
CC50 [4]: > 50 µg/mL

Nc1nc2c(ncn2COCCO)c(=O)[nH]1 [ACYCLOVIR]
MIC [8]: 48 µg/mL (≈ 213 µM)
MCC [9]: > 400 µg/mL
MIC [15]: 48 µg/mL (≈ 213 µM)
MCC [1]: > 400 µg/mL
MIC [19]: 0.384 µg/mL (≈ 1.71 µM)
MIC [20]: 0.384 µg/mL (≈ 1.71 µM)
MIC [24]: 0.384 µg/mL (≈ 1.71 µM)
MIC [26]: > 400 µg/mL
MIC [27]: 0.384 µg/mL (≈ 1.71 µM)
MIC [28]: > 400 µg/mL
CC50 [4]: 200 µg/mL (≈ 888 µM)

Nc1nc2c(ncn2COC(CO)CO)c(=O)[nH]1 [GANCICLOVIR]
MIC [8]: 2.4 µg/mL (≈ 9.4 µM)
MCC [9]: > 100 µg/mL
MIC [15]: 2.4 µg/mL (≈ 9.4 µM)
MCC [1]: > 100 µg/mL
EC50 [2]: 1.9 µg/mL (≈ 7.44 µM)
MIC [19]: 0.032 µg/mL (≈ 0.125 µM)
MIC [20]: 0.032 µg/mL (≈ 0.125 µM)
MIC [24]: 0.032 µg/mL (≈ 0.125 µM)
EC50 [3]: 0.64 µg/mL (≈ 2.51 µM)
MIC [26]: > 100 µg/mL
MIC [27]: 0.032 µg/mL (≈ 0.125 µM)
MIC [28]: > 100 µg/mL
CC50 [4]: 87 µg/mL (≈ 341 µM)
